The text below walks through data of ChEMBL document CHEMBL1157634, “Differential binding of phenothiazine urea derivatives to wild-type human cholinesterases and butyrylcholinesterase mutants” (Bioorg Med Chem, 2010).

Activity calls are given as the source filed them. No cut-off for these calls is given here.

Experiment [1] concerns the target T1, Cholinesterase (Homo sapiens, UniProt P06276). The experiment is described as follows: Inhibition of human plasma BuChE by modified Ellman's spectrophotometric method. The format is cell-free. In outline: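 Purified human plasma BuChE (~0.05 units in 0.1% gelatin) in DTNB buffer at pH 8.0, 23 °C, read at 412 nm. Inhibitors first screened in 1:10 serial dilutions in 50% acetonitrile. Lineweaver–Burk plots used butyrylthiocholine 3 × 10^-5–1.6 × 10^-4 M without inhibitor and at two inhibitor concentrations. Ki taken as the x-intercept of the slope replot. Runs generally at least in triplicate and averaged.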

Experiment [2] deals with T2, Acetylcholinesterase (Homo sapiens, UniProt P22303). The experiment is described as follows: Inhibition of human recombinant AChE by modified Ellman's spectrophotometric method.
The species entered for experiment [3] is Homo sapiens. In words: Inhibition of human BuChE Y332A mutant assessed as residual activity at 500 nM by modified Ellman's spectrophotometric method relative to control. In outline:
(§1)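 Recombinant human BuChE mutants (D70G, F329A, Y332A), with wild-type BuChE for comparison, tested by modified Ellman assay. Buffered DTNB (usually pH 8.0), 23 °C, single butyrylthiocholine concentration of 1.6 × 10^-4 M final. Inhibitor added in 50% aqueous acetonitrile (final 1.67% v/v). Rate read at 412 nm every 5 s for 1 min.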

Experiment [4] has as its target T1, Cholinesterase. The settings on record: 500 nM.
Experiment [5] has as its target T2, Acetylcholinesterase. The experiment is described as follows: Inhibition of human AChE at 1.8 uM by Michaelis-Menten analysis in presence of 20 mM acetylthiocholine as substrate. In outline:
(§2)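 Purified recombinant human AChE (~0.03 units in 0.1% aqueous gelatin) in buffered DTNB (usually pH 8.0) at 23 °C. Fixed enzyme and inhibitor concentrations across acetylthiocholine 0.039–40 mM. Inhibitor added in 50% aqueous acetonitrile (final 1.67% v/v). Hydrolysis rate (ΔA/min) read at 412 nm every 5 s for 1 min. Michaelis–Menten plots of rate versus substrate concentration.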

The target in experiment [6] is T1, Cholinesterase. The settings on record: 1.8 uM.
Experiment [7] concerns the target T1, Cholinesterase. The following applies: 50 nM.
For experiment [8], the species on record is Homo sapiens. In words: Inhibition of human BuChE F329A mutant at 500 nM by modified Ellman's spectrophotometric method. In outline: as §1
The target in experiment [9] is T2, Acetylcholinesterase. In words: Inhibition of human AChE at 1.8 uM by Michaelis-Menten analysis in presence of 10 mM acetylthiocholine as substrate. In outline:
as §2

The target in experiment [10] is T1, Cholinesterase. The following applies: 1.8 uM. The source holds these as a separate data set.
For experiment [11], the species on record is Homo sapiens. In words: Inhibition of human BuChE D70G mutant at 50 nM by modified Ellman's spectrophotometric method. In outline: as §1

T2 sequence (P22303 whole entry): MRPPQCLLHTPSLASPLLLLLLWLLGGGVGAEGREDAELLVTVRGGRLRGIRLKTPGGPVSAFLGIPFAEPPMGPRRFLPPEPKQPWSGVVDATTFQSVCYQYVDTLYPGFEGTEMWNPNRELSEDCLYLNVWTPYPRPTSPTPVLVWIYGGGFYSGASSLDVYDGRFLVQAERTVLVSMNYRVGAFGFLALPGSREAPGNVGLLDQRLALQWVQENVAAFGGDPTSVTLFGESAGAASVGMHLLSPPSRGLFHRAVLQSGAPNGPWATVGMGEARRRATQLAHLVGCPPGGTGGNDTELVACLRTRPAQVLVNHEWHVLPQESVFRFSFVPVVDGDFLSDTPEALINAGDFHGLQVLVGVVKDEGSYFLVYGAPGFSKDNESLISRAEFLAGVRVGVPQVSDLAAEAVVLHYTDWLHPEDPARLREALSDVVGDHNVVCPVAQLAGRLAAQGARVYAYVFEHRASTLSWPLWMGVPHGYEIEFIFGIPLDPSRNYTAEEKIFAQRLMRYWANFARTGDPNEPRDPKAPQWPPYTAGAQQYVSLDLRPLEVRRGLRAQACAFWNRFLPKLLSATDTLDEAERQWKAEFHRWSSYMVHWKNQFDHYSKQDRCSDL
T1 sequence (P06276 whole entry): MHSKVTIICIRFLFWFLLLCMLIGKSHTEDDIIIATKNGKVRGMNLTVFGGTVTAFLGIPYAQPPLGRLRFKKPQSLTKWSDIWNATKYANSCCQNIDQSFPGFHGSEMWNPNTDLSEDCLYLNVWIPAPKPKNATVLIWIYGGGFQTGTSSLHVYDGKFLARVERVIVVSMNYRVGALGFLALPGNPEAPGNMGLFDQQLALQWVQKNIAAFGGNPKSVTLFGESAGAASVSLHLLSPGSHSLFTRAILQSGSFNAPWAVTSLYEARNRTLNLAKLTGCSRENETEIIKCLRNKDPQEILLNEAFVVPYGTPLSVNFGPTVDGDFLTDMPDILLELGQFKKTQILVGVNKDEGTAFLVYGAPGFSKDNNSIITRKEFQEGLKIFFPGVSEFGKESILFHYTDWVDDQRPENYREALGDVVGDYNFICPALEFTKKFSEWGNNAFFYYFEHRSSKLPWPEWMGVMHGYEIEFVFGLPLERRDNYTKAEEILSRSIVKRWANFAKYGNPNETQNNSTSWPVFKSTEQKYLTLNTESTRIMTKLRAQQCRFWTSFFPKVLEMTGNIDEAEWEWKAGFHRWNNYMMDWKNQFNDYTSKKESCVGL

As to `O=C(NCCc1ccccc1)N1c2ccccc2Sc2ccccc21`, the Ki at Cholinesterase [1] is 0.19 µM; on Acetylcholinesterase [2], “Not Active”.

Regarding `Cc1ccccc1NC(=O)N1c2ccccc2Sc2ccccc21`, the Ki on Cholinesterase [1] is 0.71 µM; on Acetylcholinesterase [2], “Not Active”.

As to `COCCNC(=O)N1c2ccccc2Sc2ccccc21`, the Ki at Cholinesterase [1] was 29.1 µM; at Acetylcholinesterase [2] it was “Not Active”.

On to `O=C(NC1CCCC1)N1c2ccccc2Sc2ccccc21`, for which the Ki on Cholinesterase [1] is 2.99 µM; at Acetylcholinesterase [2] it was “Not Active”.

With `O=C(NCCN1CCOCC1)N1c2ccccc2Sc2ccccc21`, the Ki on Cholinesterase [1] was 6.91 µM; on Acetylcholinesterase [2], “Not Active”.

`O=C(N1CCOCC1)N1c2ccccc2Sc2ccccc21`: the Ki on Cholinesterase [1] was 7.1 µM; at Acetylcholinesterase [2], “Not Active”.

Take `O=C(N1CCCC1)N1c2ccccc2Sc2ccccc21`: the Ki is 0.56 µM on Cholinesterase [1] and “Not Active” at Acetylcholinesterase [2].

Regarding `O=C(NC12CC3CC(CC(C3)C1)C2)N1c2ccccc2Sc2ccccc21`, the Ki at Cholinesterase [1] was 0.35 µM; on Acetylcholinesterase [2] it was “Not Active”.

Consider `O=C(NC1CCCCC1)N1c2ccccc2Sc2ccccc21`, for which the results for the Ki at Cholinesterase [1] and on Acetylcholinesterase [2] were 2.81 µM and “Not Active”, respectively.

As to `CNC(=O)N1c2ccccc2Sc2ccccc21`, the Ki amounted to 18.3 µM on Cholinesterase [1] and 9.36 µM on Acetylcholinesterase [2] (read-out: Ki).

`O=C(NCc1cccc2ccccc12)N1c2ccccc2Sc2ccccc21`: the Ki at Cholinesterase [1] was 0.15 µM; at Acetylcholinesterase [2], “Not Active”.

For `NC(=O)N1c2ccccc2Sc2ccccc21`, the Ki on Cholinesterase [1] stood at 90.8 µM; on Acetylcholinesterase [2] (read-out: Ki), 89.3 µM.

For the compound `COc1ccc(NC(=O)N2c3ccccc3Sc3ccccc32)cc1`, the Ki at Cholinesterase [1] is 9.63 µM; at Acetylcholinesterase [2] it was “Not Active”.

For `CN(C)C(=O)N1c2ccccc2Sc2ccccc21`, the Ki on Cholinesterase [1] was found to be 9.2 µM; on Acetylcholinesterase [2] (read-out: Ki) it was 400 µM.

For the compound `CN1CCN(C(=O)N2c3ccccc3Sc3ccccc32)CC1`, the Ki on Cholinesterase [1] is 17.1 µM; on Acetylcholinesterase [2], “Not Active”.

On to `CCCNC(=O)N1c2ccccc2Sc2ccccc21`, for which the Ki was 20.5 µM at Cholinesterase [1] and “Not Active” at Acetylcholinesterase [2].

For the compound `CCN(CC)C(=O)N1c2ccccc2Sc2ccccc21`, the results for the Ki on Cholinesterase [1] and on Acetylcholinesterase [2] were 1.05 µM and “Not Active”, respectively.

Consider `O=C(NC1CC1)N1c2ccccc2Sc2ccccc21`, for which the Ki was 42.5 µM at Cholinesterase [1] and “Not Active” on Acetylcholinesterase [2].

Take `O=C(N1CCCCC1)N1c2ccccc2Sc2ccccc21`: the Ki was 1.56 µM at Cholinesterase [1] and “Not Active” on Acetylcholinesterase [2].

As for `CC(C)N(C(=O)N1c2ccccc2Sc2ccccc21)C(C)C`, the Ki on Cholinesterase [1] was 0.18 µM; on Acetylcholinesterase [2], “Not Active”.

In the case of `CCCCNC(=O)N1c2ccccc2Sc2ccccc21`, the figures for the inhibition constant (Ki) at Cholinesterase [1] and at Acetylcholinesterase [2] were 24.7 µM and “Not Active”, respectively.

In the case of `O=C(NCCCN1CCOCC1)N1c2ccccc2Sc2ccccc21`, the Ki at Cholinesterase [1] is 7.86 µM; at Acetylcholinesterase [2], “Not Active”.

On to `CCNC(=O)N1c2ccccc2Sc2ccccc21`, for which the Ki at Cholinesterase [1] was determined as 35 µM; at Acetylcholinesterase [2] (read-out: Ki), 1450 µM.

Consider `CCN(CC)CCNC(=O)N1c2ccccc2Sc2ccccc21`, for which the inhibitory constant (Ki) on Cholinesterase [1] turned out to be 0.51 µM; on Acetylcholinesterase [2] (read-out: Ki) it was 16.3 µM.

For the compound `O=C(NCCN1CCCCC1)N1c2ccccc2Sc2ccccc21`, the Ki on Cholinesterase [1] turned out to be 0.02 µM; at Acetylcholinesterase [2] (read-out: Ki) it was 0.62 µM.

`CC(C)NC(=O)N1c2ccccc2Sc2ccccc21`: the Ki on Cholinesterase [1] amounted to 3.41 µM; at Acetylcholinesterase [2] (read-out: Ki) it was 691 µM.

Consider `O=C(Nc1ccccc1)N1c2ccccc2Sc2ccccc21`, for which the Ki is 0.31 µM on Cholinesterase [1] and “Not Active” on Acetylcholinesterase [2].

Turning to `CCCN(CCC)C(=O)N1c2ccccc2Sc2ccccc21`, the figures for the Ki on Cholinesterase [1] and on Acetylcholinesterase [2] were 0.43 µM and “Not Active”, respectively.

Take `O=C(NCCN1CCCC1)N1c2ccccc2Sc2ccccc21`: the Ki at Cholinesterase [1] was found to be 0.21 µM; at Acetylcholinesterase [2] (read-out: Ki) it was 29.4 µM.

Turning to `Cc1ccc(NC(=O)N2c3ccccc3Sc3ccccc32)cc1`, the Ki at Cholinesterase [1] was 12.1 µM; on Acetylcholinesterase [2], “Not Active”.

In the case of `CN(CCCNC(=O)N1c2ccccc2Sc2ccccc21)c1ccccc1`, the inhibition constant Ki on Cholinesterase [1] was 0.25 µM; on Acetylcholinesterase [2], “Not Active”.

In the case of `O=C(NCc1ccccc1)N1c2ccccc2Sc2ccccc21`, the Ki was 4.45 µM on Cholinesterase [1] and “Not Active” at Acetylcholinesterase [2].

Regarding `CC(C)(C)CNC(=O)N1c2ccccc2Sc2ccccc21`, the Ki at Cholinesterase [1] was 2.66 µM; on Acetylcholinesterase [2], “Not Active”.

On to `O=C(Nc1ccc(Cl)cc1)N1c2ccccc2Sc2ccccc21`, for which the figures for the Ki on Cholinesterase [1] and on Acetylcholinesterase [2] were 4.69 µM and “Not Active”, respectively.

In the case of `CC(C)(C)NC(=O)N1c2ccccc2Sc2ccccc21`, the Ki on Cholinesterase [1] is 10.6 µM; on Acetylcholinesterase [2], “Not Active”.

Regarding `O=C(NC1CCC1)N1c2ccccc2Sc2ccccc21`, the Ki is 10 µM on Cholinesterase [1] and “Not Active” at Acetylcholinesterase [2].

`CC(C)N(CCNC(=O)N1c2ccccc2Sc2ccccc21)C(C)C`: the Activity in the experiment listed under Homo sapiens [3] came to 50%. Further, the inhibition result on Cholinesterase [4], in the experiment listed under Homo sapiens [8], on Acetylcholinesterase [9] and on Cholinesterase [10] was “Active” throughout. The inhibition result on Acetylcholinesterase [5], at Cholinesterase [6] and in the experiment listed under Homo sapiens [11] was “inactive” in each case. Moreover, the inhibition at Cholinesterase [7] was determined as 50%. Further, the values for the Ki on Cholinesterase [1] and on Acetylcholinesterase [2] (read-out: Ki) were 0.009 µM and 0.81 µM, respectively.
